Source: ChEMBL document CHEMBL4118021, “Studies of TAK1-centered polypharmacology with novel covalent TAK1 inhibitors” (Bioorg Med Chem, 2017)

Assays:
[1] = target: T1, Mixed lineage kinase domain-like protein (Homo sapiens) (UniProt Q8NB16); test: Inhibition of MLKL in human SKCO1 cells at 1 uM after 4 hrs using biotin labeled APVAIKVFK probe by mass-spectrometric analysis relative to control; type: cell-based
T1 sequence (whole entry): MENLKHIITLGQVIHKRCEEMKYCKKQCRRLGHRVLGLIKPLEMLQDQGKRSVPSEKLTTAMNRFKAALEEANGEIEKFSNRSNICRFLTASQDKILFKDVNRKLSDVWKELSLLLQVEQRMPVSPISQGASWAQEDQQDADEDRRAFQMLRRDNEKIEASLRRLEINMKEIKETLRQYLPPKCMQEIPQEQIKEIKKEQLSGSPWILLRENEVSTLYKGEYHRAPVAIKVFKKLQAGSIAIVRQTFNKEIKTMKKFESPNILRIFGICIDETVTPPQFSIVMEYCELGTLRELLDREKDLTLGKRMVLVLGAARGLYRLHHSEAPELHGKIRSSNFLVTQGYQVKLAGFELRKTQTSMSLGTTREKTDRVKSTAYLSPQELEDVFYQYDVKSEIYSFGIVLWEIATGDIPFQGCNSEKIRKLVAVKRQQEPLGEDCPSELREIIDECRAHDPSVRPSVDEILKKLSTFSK

[2] = target: Phosphatidylinositol 4-kinase beta (Homo sapiens) (UniProt Q9UBF8); test: Inhibition of PI4KB in human SKCO1 cells at 1 uM after 4 hrs using biotin labeled VPHTQAVVLNSKDK probe by mass-spectrometric analysis relative to control; type: cell-based
Summary of the method: (§1)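 Live SK-CO-1 cells exposed to compound at 1 μM or DMSO for 4 h (KiNativ). Lysates then labeled with lysine-reactive ATP/ADP-biotin probe, and probe-labeled kinase peptides quantified by mass spectrometry. Percent inhibition of probe-dependent recovery calculated relative to DMSO-treated cells.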

[3] = target: Serine/threonine-protein kinase Chk2 (Homo sapiens) (UniProt O96017); test: Inhibition of CHK2 in human SKCO1 cells at 1 uM after 4 hrs using biotin labeled DLKPENVLLSSQEEDCLIK probe by mass-spectrometric analysis relative to control; type: cell-based
[4] = target: Dual specificity mitogen-activated protein kinase kinase 1 (Homo sapiens) (UniProt Q02750); test: Inhibition of MAP2K1 in human SKCO1 cells at 1 uM after 4 hrs using biotin labeled KLIHLEIKPAIR probe by mass-spectrometric analysis relative to control; type: cell-based; conditions: pooled result: one value given for 2 cell lines, strains, targets or settings
[5] = target: Serine/threonine-protein kinase PRP4 homolog (Homo sapiens) (UniProt Q13523); test: Inhibition of PRP4 in human SKCO1 cells at 1 uM after 4 hrs using biotin labeled CNILHADIKPDNILVNESK probe by mass-spectrometric analysis relative to control; type: cell-based; summary of the method: as §1
[6] = target: Interleukin-1 receptor-associated kinase 1 (Homo sapiens) (UniProt P51617); test: Inhibition of IRAK1 in human SKCO1 cells at 1 uM after 4 hrs using biotin labeled AIQFLHQDSPSLIHGDIKSSNVLLDER probe by mass-spectrometric analysis relative to control; type: cell-based
[7] = target: 5'-AMP-activated protein kinase catalytic subunit alpha-2 (Homo sapiens) (UniProt P54646); test: Inhibition of AMPKa2 in human SKCO1 cells at 1 uM after 4 hrs using biotin labeled DLKPENVLLDAHMNAK probe by mass-spectrometric analysis relative to control; type: cell-based
Summary of the method: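 Live SK-CO-1 cells were treated 4 h with compound at 1 μM or DMSO, then lysed. Lysates were labeled with a lysine-reactive ATP/ADP-biotin probe and analysed by mass spectrometry. Percent inhibition is the loss of probe-dependent recovery of the kinase peptide relative to DMSO.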

[8] = target: Mitogen-activated protein kinase kinase kinase kinase 4 (Homo sapiens) (UniProt O95819); test: Inhibition of ZC1/HGK in human SKCO1 cells at 1 uM after 4 hrs using biotin labeled DIKGQNVLLTENAEVK probe by mass-spectrometric analysis relative to control; type: cell-based; conditions: pooled result: one value given for 3 cell lines, strains, targets or settings; summary of the method: as §1
[9] = target: T2, Mitogen-activated protein kinase kinase kinase 7 (Homo sapiens) (UniProt O43318); conditions: 1 uM
T2 sequence (whole entry): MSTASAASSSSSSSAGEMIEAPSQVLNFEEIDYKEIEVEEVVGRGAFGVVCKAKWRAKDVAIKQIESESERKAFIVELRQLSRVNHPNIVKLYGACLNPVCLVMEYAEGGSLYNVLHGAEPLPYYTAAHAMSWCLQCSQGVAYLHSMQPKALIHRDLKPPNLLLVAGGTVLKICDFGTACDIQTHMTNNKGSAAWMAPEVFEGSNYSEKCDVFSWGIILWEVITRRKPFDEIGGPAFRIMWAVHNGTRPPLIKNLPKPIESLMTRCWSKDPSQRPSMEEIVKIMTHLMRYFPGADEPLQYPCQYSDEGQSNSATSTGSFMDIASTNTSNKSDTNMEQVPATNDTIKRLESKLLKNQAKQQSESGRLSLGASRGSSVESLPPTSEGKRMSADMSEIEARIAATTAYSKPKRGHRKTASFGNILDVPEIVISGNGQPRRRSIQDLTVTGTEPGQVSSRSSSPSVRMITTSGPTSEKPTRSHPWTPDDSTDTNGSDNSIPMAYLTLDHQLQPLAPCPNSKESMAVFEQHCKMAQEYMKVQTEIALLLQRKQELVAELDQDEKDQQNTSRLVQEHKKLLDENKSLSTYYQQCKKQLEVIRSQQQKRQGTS

[10] = target: T3, Inhibitor of nuclear factor kappa-B kinase subunit beta (Homo sapiens) (UniProt O14920); test: Inhibition of IKKb in human SKCO1 cells at 1 uM after 4 hrs using biotin labeled DLKPENIVLQQGEQR probe by mass-spectrometric analysis relative to control; type: cell-based
T3 sequence (whole entry): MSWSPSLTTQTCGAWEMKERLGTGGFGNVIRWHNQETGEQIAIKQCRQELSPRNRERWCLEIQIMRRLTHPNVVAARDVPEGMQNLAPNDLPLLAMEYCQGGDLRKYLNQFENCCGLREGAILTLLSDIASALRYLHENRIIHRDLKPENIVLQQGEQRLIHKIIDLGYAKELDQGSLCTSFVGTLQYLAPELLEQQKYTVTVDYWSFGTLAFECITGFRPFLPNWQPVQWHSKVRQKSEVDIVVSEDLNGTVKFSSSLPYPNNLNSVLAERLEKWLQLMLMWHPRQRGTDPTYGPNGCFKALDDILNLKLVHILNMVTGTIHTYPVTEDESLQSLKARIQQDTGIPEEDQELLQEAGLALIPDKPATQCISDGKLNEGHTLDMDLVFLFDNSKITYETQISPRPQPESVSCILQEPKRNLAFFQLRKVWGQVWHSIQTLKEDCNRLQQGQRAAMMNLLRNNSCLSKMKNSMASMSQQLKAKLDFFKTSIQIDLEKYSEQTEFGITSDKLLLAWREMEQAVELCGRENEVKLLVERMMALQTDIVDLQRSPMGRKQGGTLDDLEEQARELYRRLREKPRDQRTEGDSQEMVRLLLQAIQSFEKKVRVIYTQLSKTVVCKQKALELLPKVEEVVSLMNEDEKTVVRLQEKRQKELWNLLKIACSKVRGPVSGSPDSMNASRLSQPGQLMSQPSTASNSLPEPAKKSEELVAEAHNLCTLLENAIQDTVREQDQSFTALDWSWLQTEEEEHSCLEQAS

Sequence of Serine/threonine-protein kinase Chk2 (Homo sapiens) (O96017 whole entry): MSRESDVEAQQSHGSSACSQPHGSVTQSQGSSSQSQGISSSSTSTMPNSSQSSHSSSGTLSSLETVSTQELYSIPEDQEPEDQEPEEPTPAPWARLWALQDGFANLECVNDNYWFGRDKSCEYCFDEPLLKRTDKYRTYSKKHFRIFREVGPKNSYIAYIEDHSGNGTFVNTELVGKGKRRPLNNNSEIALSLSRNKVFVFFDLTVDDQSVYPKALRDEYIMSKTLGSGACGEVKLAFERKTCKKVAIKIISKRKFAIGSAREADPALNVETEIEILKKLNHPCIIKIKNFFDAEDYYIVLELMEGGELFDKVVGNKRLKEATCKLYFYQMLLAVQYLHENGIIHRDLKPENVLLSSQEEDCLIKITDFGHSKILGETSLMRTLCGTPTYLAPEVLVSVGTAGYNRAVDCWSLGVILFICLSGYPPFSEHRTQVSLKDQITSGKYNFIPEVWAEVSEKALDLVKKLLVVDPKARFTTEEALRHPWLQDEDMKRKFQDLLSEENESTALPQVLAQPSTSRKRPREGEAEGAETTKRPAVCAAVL
Sequence of Mitogen-activated protein kinase kinase kinase kinase 4 (Homo sapiens) (O95819 2-1239 limits assumed): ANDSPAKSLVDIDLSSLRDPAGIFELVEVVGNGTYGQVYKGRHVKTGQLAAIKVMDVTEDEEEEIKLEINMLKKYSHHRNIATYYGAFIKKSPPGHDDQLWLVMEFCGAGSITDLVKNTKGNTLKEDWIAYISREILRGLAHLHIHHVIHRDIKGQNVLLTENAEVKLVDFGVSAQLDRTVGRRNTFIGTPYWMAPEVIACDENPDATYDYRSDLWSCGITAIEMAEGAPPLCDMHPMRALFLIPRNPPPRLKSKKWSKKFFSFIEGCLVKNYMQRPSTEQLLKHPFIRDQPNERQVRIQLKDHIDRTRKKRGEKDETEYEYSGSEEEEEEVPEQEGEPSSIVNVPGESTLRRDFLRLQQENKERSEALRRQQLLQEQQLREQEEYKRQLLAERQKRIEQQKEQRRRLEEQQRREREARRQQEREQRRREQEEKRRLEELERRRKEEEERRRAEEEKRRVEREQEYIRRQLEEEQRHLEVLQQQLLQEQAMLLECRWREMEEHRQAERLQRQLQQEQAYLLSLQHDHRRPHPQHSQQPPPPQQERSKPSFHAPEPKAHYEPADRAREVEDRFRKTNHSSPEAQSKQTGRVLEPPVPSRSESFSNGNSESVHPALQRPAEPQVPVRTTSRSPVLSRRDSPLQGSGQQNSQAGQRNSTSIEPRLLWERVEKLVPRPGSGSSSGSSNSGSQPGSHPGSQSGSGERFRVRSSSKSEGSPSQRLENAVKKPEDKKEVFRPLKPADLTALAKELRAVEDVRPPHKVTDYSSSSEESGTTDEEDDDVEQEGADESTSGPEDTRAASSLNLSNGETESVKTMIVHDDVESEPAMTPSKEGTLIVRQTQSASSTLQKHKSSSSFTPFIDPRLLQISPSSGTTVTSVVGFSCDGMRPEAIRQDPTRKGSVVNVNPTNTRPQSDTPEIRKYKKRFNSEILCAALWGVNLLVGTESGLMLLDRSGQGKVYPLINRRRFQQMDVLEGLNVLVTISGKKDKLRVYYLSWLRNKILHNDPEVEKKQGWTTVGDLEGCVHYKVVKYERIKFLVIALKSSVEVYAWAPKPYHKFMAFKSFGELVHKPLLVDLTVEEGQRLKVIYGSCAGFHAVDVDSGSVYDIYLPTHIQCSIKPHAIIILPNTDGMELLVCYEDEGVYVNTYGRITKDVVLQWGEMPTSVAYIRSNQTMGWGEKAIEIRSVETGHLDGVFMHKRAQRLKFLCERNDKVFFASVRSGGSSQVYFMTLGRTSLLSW
Sequence of Dual specificity mitogen-activated protein kinase kinase 1 (Homo sapiens) (Q02750 whole entry): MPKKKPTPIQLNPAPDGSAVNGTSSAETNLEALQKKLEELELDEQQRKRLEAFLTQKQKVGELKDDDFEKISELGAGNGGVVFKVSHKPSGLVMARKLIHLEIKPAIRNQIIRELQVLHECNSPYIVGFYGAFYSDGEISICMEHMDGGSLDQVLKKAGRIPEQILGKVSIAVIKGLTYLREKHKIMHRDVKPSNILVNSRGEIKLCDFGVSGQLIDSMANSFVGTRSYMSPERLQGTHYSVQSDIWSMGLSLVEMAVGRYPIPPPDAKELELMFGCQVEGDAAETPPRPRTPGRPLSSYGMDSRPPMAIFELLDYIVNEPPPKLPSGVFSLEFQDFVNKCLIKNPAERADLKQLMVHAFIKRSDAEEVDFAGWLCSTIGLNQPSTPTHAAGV
Sequence of 5'-AMP-activated protein kinase catalytic subunit alpha-2 (Homo sapiens) (P54646 whole entry, looked up): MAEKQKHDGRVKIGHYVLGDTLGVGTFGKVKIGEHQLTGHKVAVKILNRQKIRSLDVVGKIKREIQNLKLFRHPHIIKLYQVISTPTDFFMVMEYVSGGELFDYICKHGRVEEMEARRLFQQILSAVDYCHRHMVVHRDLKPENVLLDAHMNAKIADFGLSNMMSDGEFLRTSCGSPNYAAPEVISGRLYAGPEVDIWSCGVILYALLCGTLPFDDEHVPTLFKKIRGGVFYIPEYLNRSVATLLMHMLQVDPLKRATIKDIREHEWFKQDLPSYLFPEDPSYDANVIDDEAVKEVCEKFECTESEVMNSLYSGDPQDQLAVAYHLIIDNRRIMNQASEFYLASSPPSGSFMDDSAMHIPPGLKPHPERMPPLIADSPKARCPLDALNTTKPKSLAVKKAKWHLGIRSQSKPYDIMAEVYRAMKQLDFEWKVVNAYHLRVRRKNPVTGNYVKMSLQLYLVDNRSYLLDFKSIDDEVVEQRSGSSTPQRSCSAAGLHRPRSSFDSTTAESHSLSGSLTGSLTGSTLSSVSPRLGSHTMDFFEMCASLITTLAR
Sequence of Interleukin-1 receptor-associated kinase 1 (Homo sapiens) (P51617 whole entry, looked up): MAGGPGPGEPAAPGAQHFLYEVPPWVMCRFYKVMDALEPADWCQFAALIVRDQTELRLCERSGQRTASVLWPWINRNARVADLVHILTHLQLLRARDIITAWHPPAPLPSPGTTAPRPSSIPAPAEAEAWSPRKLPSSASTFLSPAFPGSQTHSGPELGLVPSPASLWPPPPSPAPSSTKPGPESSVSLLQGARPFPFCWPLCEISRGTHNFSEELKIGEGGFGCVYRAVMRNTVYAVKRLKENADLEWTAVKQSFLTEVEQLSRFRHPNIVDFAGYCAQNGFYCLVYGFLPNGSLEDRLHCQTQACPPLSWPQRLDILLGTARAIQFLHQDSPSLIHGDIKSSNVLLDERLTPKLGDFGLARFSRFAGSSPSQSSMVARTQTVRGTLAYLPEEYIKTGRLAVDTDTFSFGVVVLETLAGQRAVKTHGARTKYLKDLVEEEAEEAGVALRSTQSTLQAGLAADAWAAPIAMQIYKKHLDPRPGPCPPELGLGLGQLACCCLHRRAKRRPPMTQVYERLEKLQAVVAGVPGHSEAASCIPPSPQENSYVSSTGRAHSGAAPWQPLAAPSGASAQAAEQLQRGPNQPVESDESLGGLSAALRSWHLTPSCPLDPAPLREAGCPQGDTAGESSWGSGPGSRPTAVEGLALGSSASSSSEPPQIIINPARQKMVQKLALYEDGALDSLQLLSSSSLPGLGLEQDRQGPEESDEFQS
Sequence of Phosphatidylinositol 4-kinase beta (Homo sapiens) (Q9UBF8 2-816 limits assumed): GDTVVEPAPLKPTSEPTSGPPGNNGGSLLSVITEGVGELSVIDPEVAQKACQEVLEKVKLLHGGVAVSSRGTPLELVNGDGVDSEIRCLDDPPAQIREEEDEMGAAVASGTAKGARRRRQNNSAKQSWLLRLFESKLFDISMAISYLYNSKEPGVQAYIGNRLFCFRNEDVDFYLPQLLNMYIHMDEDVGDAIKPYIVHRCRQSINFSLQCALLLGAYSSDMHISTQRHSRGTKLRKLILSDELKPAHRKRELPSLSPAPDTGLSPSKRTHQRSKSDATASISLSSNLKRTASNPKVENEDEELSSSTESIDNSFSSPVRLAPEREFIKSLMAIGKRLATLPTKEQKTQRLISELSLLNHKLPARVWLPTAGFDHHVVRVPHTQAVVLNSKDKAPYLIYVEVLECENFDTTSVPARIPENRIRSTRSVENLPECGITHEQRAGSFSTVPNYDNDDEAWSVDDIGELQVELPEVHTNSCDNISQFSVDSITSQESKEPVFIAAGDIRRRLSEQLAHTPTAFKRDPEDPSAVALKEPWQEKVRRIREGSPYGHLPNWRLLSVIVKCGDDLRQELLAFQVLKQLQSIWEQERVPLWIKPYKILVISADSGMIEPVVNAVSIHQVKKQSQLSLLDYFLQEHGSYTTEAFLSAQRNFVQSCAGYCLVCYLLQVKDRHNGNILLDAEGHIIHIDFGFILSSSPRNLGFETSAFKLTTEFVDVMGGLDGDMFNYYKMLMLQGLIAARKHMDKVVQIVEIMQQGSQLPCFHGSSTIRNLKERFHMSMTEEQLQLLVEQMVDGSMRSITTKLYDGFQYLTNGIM

| Compound | inhibition [1] [%] | inhibition [2] [%] | inhibition [3] [%] | inhibition [4] [%] | inhibition [5] [%] | inhibition [6] [%] | inhibition [7] [%] | inhibition [8] [%] | inhibition [9] [%] | inhibition [10] [%] |
| --- | --- | --- | --- | --- | --- | --- | --- | --- | --- | --- |
| C=CC(=O)Nc1ccccc1Nc1nc(Nc2ccc(N3CCN(C)CC3)cc2)ncc1Cl | 52.3 | 14.7 | 8.5 | 62.7 | 32.7 | 38.2 | 76 | 6.8 | 90.3 | 15.3 |
| COc1cc(O)c2c(c1)/C=C/C[C@H](O)[C@H](O)C(=O)/C=C\C[C@H](C)OC2=O | 56.6 | 21.8 | 12.6 | 85.3 | 15.4 | -6 | 33.6 | 15.1 | 90 | -3 |
| C=CC(=O)Nc1ccccc1Oc1nc(Nc2cnn(CCOC)c2)ncc1Cl | 53.7 | 27.2 | -6.3 | 13.9 | 18.7 | -4.5 | 0.2 | 20.9 | 31.2 | -9 |
